Measurements from ChEMBL document CHEMBL1127414 (J Med Chem, 1994).
Values after ≈ are worked out from the molar mass of the structure shown. Active and inactive are the calls of the source. No cut-off for these calls is given here.

How the values were obtained:
[1] = biological target: T1, Squalene synthase (Rattus norvegicus) (UniProt Q02769); experiment: concentration required to inhibit rat liver squalene synthase enzyme relative to control (L-694,599)
T1 sequence (whole entry): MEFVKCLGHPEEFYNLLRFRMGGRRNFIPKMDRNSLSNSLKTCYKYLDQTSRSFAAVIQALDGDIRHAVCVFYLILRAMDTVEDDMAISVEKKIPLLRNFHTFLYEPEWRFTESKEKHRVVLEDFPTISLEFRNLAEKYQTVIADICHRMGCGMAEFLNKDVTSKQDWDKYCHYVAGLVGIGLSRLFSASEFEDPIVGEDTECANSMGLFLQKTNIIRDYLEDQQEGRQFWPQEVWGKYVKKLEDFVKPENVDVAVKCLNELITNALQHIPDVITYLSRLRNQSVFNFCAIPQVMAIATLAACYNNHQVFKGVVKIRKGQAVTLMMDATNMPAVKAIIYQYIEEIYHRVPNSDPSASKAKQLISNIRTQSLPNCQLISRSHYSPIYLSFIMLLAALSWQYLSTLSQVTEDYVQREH
Method in brief: (§1)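 Enzyme from rat liver. […] Inhibitors added in DMSO (0.3% final) as 3-fold serial dilutions, usually up to 30 ng/mL (about 40 nM). IC50 read from % inhibition vs log concentration.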

[2] = biological target: T2, Squalene synthase (Mus musculus) (UniProt P53798); experiment: Tested for the effective dose required for the incorporation of [5-3H]-mevalonolactone into cholesterol by in vivo mouse assay by peroral administration; type: functional, organism-based
T2 sequence (whole entry): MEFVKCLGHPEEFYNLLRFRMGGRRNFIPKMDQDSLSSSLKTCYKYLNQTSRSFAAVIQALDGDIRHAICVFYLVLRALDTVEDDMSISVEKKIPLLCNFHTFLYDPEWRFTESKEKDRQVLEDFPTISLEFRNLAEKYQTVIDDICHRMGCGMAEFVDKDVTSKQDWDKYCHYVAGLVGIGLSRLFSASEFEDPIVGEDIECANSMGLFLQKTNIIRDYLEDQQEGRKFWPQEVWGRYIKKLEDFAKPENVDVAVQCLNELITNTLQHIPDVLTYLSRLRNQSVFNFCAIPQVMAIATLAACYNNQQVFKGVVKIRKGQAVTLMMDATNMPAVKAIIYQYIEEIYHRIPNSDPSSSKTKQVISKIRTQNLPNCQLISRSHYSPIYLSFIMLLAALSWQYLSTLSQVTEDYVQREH
Method in brief: (§2)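 Female Swiss Webster mice (~25 g), six per group, dosed po by gavage with inhibitor suspended in 5% emulphor. 30 min later, 0.5 μCi/mouse [5-3H]mevalonolactone in saline given sc. Livers removed 30 min after that and saponified in KOH/EtOH overnight at 55 °C, then petroleum-ether extracted. Nonsaponifiable dpm counted. Compounds first tested at a single dose (typically 12 or 24 mg/kg).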

Mus musculus [3] = experiment: Tested for its ability to inhibit the incorporation of [5-3H]-mevalonolactone into cholesterol by in vivo mouse assay by peroral administration at a dose of 6 mg/kg; type: functional; details: route oral; method in brief: as §2
HepG2 [4] = experiment: Concentration required to inhibit cholesterol synthesis in Hep G2 cells relative to control (IC50 of L-694,599); type: functional, Homo sapiens
Method in brief: (§3)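 Hep G2 cells held 2 days in lipoprotein-depleted FBS to stimulate sterol synthesis, then given inhibitor in serum-free medium for 2 h. 15 μCi [5-3H]mevalonate (0.2 mCi/mmol) added for 1 h. Cells washed and saponified, and radioactivity counted by scintillation.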

HepG2 [5] = experiment: Concentration required to inhibit cholesterol synthesis in Hep G2 cells; type: functional, cell-based; details: Homo sapiens; method in brief: as §3
Squalene synthase = biological target: T3, Squalene synthase (Rattus norvegicus, UniProt Q02769); experiment: Tested for inhibition against squalene synthase enzyme in rat liver
T3 sequence (Q02769 whole entry): T1 sequence (whole entry)

Mus musculus [6] = experiment: (§4) Tested for its ability to inhibit the incorporation of [5-3H]-mevalonolactone into cholesterol by in vivo mouse assay by peroral administration at a dose of 40 mg/kg; type: ADME, organism-based; parameters: dose 40 mg/kg, route oral; details: po; method in brief: as §2
Candida tropicalis = experiment: Concentration required to inhibit growth of MY 1012 strain of Candida tropicalis; type: functional
Method in brief: (§5)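 Broth microdilution against a panel of clinically relevant fungal strains. Read-out was the minimum fungicidal concentration in μg/mL.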

Cryptococcus neoformans [7] = experiment: Concentration required to inhibit growth of MY 2061 strain of Cryptococcus neoformans; type: functional; method in brief: as §5
Candida albicans [8] = experiment: Concentration required to inhibit growth of MY 1750 strain of Candida albicans; type: functional; method in brief: as §5
Cryptococcus neoformans [9] = experiment: Concentration required to inhibit growth of MY 1051 strain of Cryptococcus neoformans; type: functional; method in brief: as §5
Mus musculus [10] = experiment: Tested for its ability to inhibit the incorporation of [5-3H]-mevalonolactone into cholesterol by in vivo mouse assay by peroral administration at dose 100 mg/kg; type: functional; details: route oral; method in brief: as §2
Mus musculus [11] = experiment: Tested for its ability to inhibit the incorporation of [5-3H]-mevalonolactone into cholesterol by in vivo mouse assay by peroral administration not active at dose 40 mg/kg; NA = Not active; type: functional, organism-based; parameters: dose 40 mg/kg; method in brief: as §2
Aspergillus fumigatus = experiment: Concentration required to inhibit growth of MF 4839 strain of Aspergillus fumigatus; type: functional; method in brief: as §5
Candida albicans [12] = experiment: Concentration required to inhibit growth of MY 1055 strain of Candida albicans; type: functional; method in brief: as §5
Trichophyton benhamiae = experiment: Concentration required to inhibit growth of MF 4864 strain of Trichophyton mentagrophytes; type: functional, Arthroderma benhamiae; method in brief: as §5
Candida parapsilosis = experiment: Concentration required to inhibit growth of MY 1010 strain of Candida parapsilosis; type: functional; details: Lodderomyces parapsilosis; method in brief: as §5
[13] = tested on: squalene synthase (Saccharomyces cerevisiae); experiment: Compound required to inhibit 50% activity of yeast squalene synthase enzyme relative to control (L-694,599)
Mus musculus [14] = experiment: as §4; type: functional; details: route oral; method in brief: as §2
[15] = biological target: T1, Squalene synthase (Rattus norvegicus); experiment: Concentration required to inhibit rat liver squalene synthase enzyme relative to control (L-694,599); method in brief: as §1
HepG2 [16] = experiment: Concentration of compound required to inhibit cholesterol synthesis in Hep G2 cells relative to control (IC50 of L-694,599); type: functional, Homo sapiens; method in brief: as §3

| Structure (SMILES) | Relative activity [1] | IC50 (HepG2 [5]) [nM] | IC50 (Squalene synthase) [nM] | Relative activity [15] | Relative activity (HepG2 [4]) | MFC (Candida tropicalis) [µg/mL] | MFC (Cryptococcus neoformans [7]) [µg/mL] | MFC (Candida albicans [8]) [µg/mL] | MFC (Cryptococcus neoformans [9]) [µg/mL] | MFC (Aspergillus fumigatus) [µg/mL] | MFC (Candida albicans [12]) [µg/mL] | MFC (Trichophyton benhamiae) [µg/mL] | MFC (Candida parapsilosis) [µg/mL] | Relative activity (HepG2 [16]) | further results |
| --- | --- | --- | --- | --- | --- | --- | --- | --- | --- | --- | --- | --- | --- | --- | --- |
| C=C(CCC12OC(C(=O)O)C(O)(C(=O)O)C(C(=O)O)(O1)[C@H](O/C(S)=N/C(C)C)[C@H]2O)[C@@H](OC(C)=O)[C@H](C)Cc1ccccc1 (stereo partly specified) | 0.01 |  |  |  |  |  |  |  |  |  |  |  |  |  | ED50 [2]: > 6 mg/kg; inhibition in vivo at 6 mg/kg (Mus musculus [3]): 9% |
| C=C(CCC12OC(C(=O)O)C(O)(C(=O)O)C(C(=O)O)(O1)[C@H](OC(=O)/C=C/[C@@H](C)C[C@@H](C)CC)[C@H]2O)[C@@H](OC(C)=O)[C@H](C)Cc1ccccc1 (stereo partly specified) [ZARAGOZIC ACID A] |  | 6000 |  |  |  | 2 (≈ 2.9 µM) | 1 (≈ 1.45 µM) | 8 (≈ 11.6 µM) | 1 (≈ 1.45 µM) | 32 (≈ 46.3 µM) | 16 (≈ 23.2 µM) | 4 (≈ 5.79 µM) | 8 (≈ 11.6 µM) |  | inhibition in vivo at 100 mg/kg (Mus musculus [10]): 50%; inhibition (Mus musculus [11]): inactive |
| C=C(CCC12OC(C(=O)O)C(O)(C(=O)O)C(C(=O)O)(O1)[C@H](OC(=O)CCCCCCC)[C@H]2O)[C@@H](OC(C)=O)[C@H](C)Cc1ccccc1 (stereo partly specified) |  | 9600 | 0.66 | 0.17 |  |  |  |  |  |  |  |  |  | 0.57 |  |

Further lines, with some results ahead:

| Relative activity [1] | IC50 (HepG2 [5]) [nM] | IC50 (Squalene synthase) [nM] | Relative activity [15] | Structure (SMILES) | Relative activity (HepG2 [4]) | MFC (Candida tropicalis) [µg/mL] | MFC (Cryptococcus neoformans [7]) [µg/mL] | MFC (Candida albicans [8]) [µg/mL] | MFC (Cryptococcus neoformans [9]) [µg/mL] | MFC (Aspergillus fumigatus) [µg/mL] | MFC (Candida albicans [12]) [µg/mL] | MFC (Trichophyton benhamiae) [µg/mL] | MFC (Candida parapsilosis) [µg/mL] | Relative activity (HepG2 [16]) | further results |
| --- | --- | --- | --- | --- | --- | --- | --- | --- | --- | --- | --- | --- | --- | --- | --- |
| 0.47 | 1900 | 0.19 |  | C=C(CCC12OC(C(=O)O)C(O)(C(=O)O)C(C(=O)O)(O1)[C@H](OC(=O)OCCCCCCCCCCCC)[C@H]2O)[C@@H](OC(C)=O)[C@H](C)Cc1ccccc1 (stereo partly specified) | 4.36 |  |  |  |  |  |  |  |  |  | inhibition at 40 mg/kg (Mus musculus [6]): 5% |
|  | 1700 | 0.8 | 0.29 | C=C(CCC12OC(C(=O)O)C(O)(C(=O)O)C(C(=O)O)(O1)[C@H](OC(=O)CCCCCCCCCCC)[C@H]2O)[C@@H](OC(C)=O)[C@H](C)Cc1ccccc1 (stereo partly specified) | 3.24 | 8 (≈ 11.1 µM) | 0.12 (≈ 0.166 µM) | 8 (≈ 11.1 µM) | 2 (≈ 2.77 µM) | 8 (≈ 11.1 µM) | 4 (≈ 5.55 µM) | 4 (≈ 5.55 µM) | 8 (≈ 11.1 µM) |  | Relative activity [13]: 3.13; inhibition in vivo at 40 mg/kg (Mus musculus [14]): 20% |
|  | 1300 | 0.06 | 2 | C=C(CCC12OC(C(=O)O)C(O)(C(=O)O)C(C(=O)O)(O1)[C@H](OCCCCCCCCCCCOc1ccccc1)[C@H]2O)[C@@H](OC(C)=O)[C@H](C)Cc1ccccc1 (stereo partly specified) |  |  |  |  |  |  |  |  |  | 6.38 |  |
